What all share (type): functional
Experiment [1] has as its system Neisseria meningitidis. As to the kind of experiment: Antibacterial activity against Neisseria meningitidis after 24 hrs by broth microdilution method. The gist of the method: (§1)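 CLSI broth microdilution in cation-adjusted Mueller-Hinton II broth, final inoculum about 5 × 10^5 CFU/ml for most strains; streptococci supplemented with 2–5% lysed horse blood, H. influenzae in Haemophilus test medium. Aerobic incubation at 35–37°C for 24 h; MIC = lowest concentration with no visible growth.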

For experiment [2], the system named is Clostridioides difficile. As to the kind of experiment: Antibacterial activity against Clostridium difficile by agar dilution method. The gist of the method:
(§2)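 Anaerobes by CLSI agar dilution on brucella agar with hemin, vitamin K and 5% laked sheep blood; inoculum from 24-h enriched blood agar colonies resuspended in brucella broth to 0.5 McFarland. Plates incubated anaerobically at 35–37°C for 48 h.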

Experiment [3] has as its system Bacteroides fragilis. Put plainly: Antibacterial activity against Bacteroides fragilis by agar dilution method. The gist of the method:
as §2

Experiment [4] has as its system Cutibacterium acnes. As to the kind of experiment: Antibacterial activity against Propionibacterium acnes. The gist of the method:
as §2

The test system of experiment [5] is Escherichia coli. Put plainly: Antibacterial activity against Escherichia coli after 24 hrs by broth microdilution method. The essentials: as §1
Experiment [6] relates to Klebsiella pneumoniae. As to the kind of experiment: Antibacterial activity against Klebsiella pneumoniae. The gist of the method:
(§3)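 Aerobic isolates run by CLSI broth microdilution in cation-adjusted Mueller-Hinton II broth (streptococci plus 2–5% lysed horse blood), about 5 × 10^5 CFU/ml final; 24 h at 35–37°C aerobically; MIC read as lowest concentration without visible growth.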

The subject of experiment [7] is Enterobacter sp. As to the kind of experiment: Antibacterial activity against Enterobacter sp. The essentials:
as §3

Experiment [8] deals with Peptostreptococcus sp. Put plainly: Antibacterial activity against Peptostreptococcus sp. by agar dilution method. The essentials: as §2
For experiment [9], the system named is Acinetobacter baumannii. As to the kind of experiment: Antibacterial activity against Acinetobacter baumannii after 24 hrs by broth microdilution method. The essentials: as §1
Experiment [10] has as its system Neisseria gonorrhoeae. As to the kind of experiment: Antibacterial activity against Neisseria gonorrhoeae after 24 hrs by broth microdilution method. The gist of the method: as §1
For experiment [11], the system named is Streptococcus pneumoniae. As to the kind of experiment: Antibacterial activity against Streptococcus pneumoniae by agar dilution method.
The test system of experiment [12] is Pseudomonas aeruginosa. Put plainly: Antibacterial activity against Pseudomonas aeruginosa after 24 hrs by broth microdilution method. The gist of the method: as §1
For experiment [13], the system named is Streptococcus pyogenes. Put plainly: Antibacterial activity against Streptococcus pyogenes. The essentials: as §3
The test system of experiment [14] is Moraxella catarrhalis. Put plainly: Antibacterial activity against Moraxella catarrhalis after 24 hrs by broth microdilution method. The gist of the method:
as §1

Experiment [15] has as its system Haemophilus influenzae. As to the kind of experiment: Antibacterial activity against Haemophilus influenzae after 24 hrs by broth microdilution method. The gist of the method:
as §1

In experiment [16] the test system is Streptococcus viridans. Put plainly: Antibacterial activity against Streptococcus viridans after 24 hrs by broth microdilution method. The gist of the method: as §1
Experiment [17] has as its system Staphylococcus aureus. As to the kind of experiment: Antibacterial activity against methicillin-resistant Staphylococcus aureus after 24 hrs by broth microdilution method. The gist of the method: (§4)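 Broth microdilution per CLSI in cation-adjusted Mueller-Hinton II broth, final inoculum approximately 5 × 10^5 CFU/ml. Plates were incubated aerobically at 35 to 37°C for 24 h. MIC was the lowest concentration giving no visible growth. Reserpine, where used, was at a final concentration of 20 μg/ml.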

Experiment [18] deals with Mycoplasmoides pneumoniae. As to the kind of experiment: Antibacterial activity against Mycoplasma pneumoniae after 24 hrs by broth microdilution method.
For experiment [19], the system named is Enterococcus faecium. As to the kind of experiment: Antibacterial activity against Enterococcus faecium. The gist of the method: as §3
Experiment [20] has as its system Staphylococcus aureus. As to the kind of experiment: Antibacterial activity against methicillin-susceptible Staphylococcus aureus after 24 hrs by broth microdilution method. The gist of the method: as §4
Experiment [21] has as its system Legionella pneumophila. As to the kind of experiment: Antibacterial activity against Legionella pneumophila after 24 hrs by broth microdilution method.
Experiment [22] relates to Enterococcus faecalis. As to the kind of experiment: Antibacterial activity against Enterococcus faecalis. The essentials:
as §3

Values after ≈ are worked out from the molar mass of the structure shown.

In [1], `C[C@@H](O)[C@H]1C(=O)N2C(C(=O)O)=C(S[C@@H]3CN[C@H](C(=O)N(C)C)C3)[C@H](C)[C@H]12` [MEROPENEM] gave an MIC50 of 0.008 µg/mL (≈ 0.0209 µM) and an MIC90 of 0.015 µg/mL (≈ 0.0391 µM).

For the compound `C[C@@H](O)[C@H]1C(=O)N2C(C(=O)O)=C(SCCNC=N)C[C@H]12` [IMIPENEM ANHYDROUS], the MIC50 in experiment [2] was determined as 4 µg/mL (≈ 13.4 µM); in experiment [3], 0.25 µg/mL (≈ 0.835 µM); in experiment [4], 0.06 µg/mL (≈ 0.2 µM); in experiment [5] it was 0.5 µg/mL (≈ 1.67 µM); in experiment [6], 0.5 µg/mL (≈ 1.67 µM); in experiment [7], 1 µg/mL (≈ 3.34 µM). The values for the MIC50 in [8] and in experiment [9] were 0.06 µg/mL (≈ 0.2 µM) and 1 µg/mL (≈ 3.34 µM), respectively. Besides, the MIC90 in experiment [2] turned out to be 4 µg/mL (≈ 13.4 µM); in experiment [3], 0.25 µg/mL (≈ 0.835 µM); in [4], 0.06 µg/mL (≈ 0.2 µM); in [5], 0.5 µg/mL (≈ 1.67 µM); in [6] it was 1 µg/mL (≈ 3.34 µM); in [7] it was 2 µg/mL (≈ 6.68 µM). Besides, the figures for the MIC90 in [8] and in [9] were 0.25 µg/mL (≈ 0.835 µM) and more than 16 µg/mL, respectively.

On to `CO/N=C(\C(=O)N[C@@H]1C(=O)N2C(C(=O)O)=C(CSc3nc(=O)c(O)nn3C)CS[C@H]12)c1csc(N)n1` [CEFTRIAXONE], for which the MIC50 in experiment [10] was found to be 0.004 µg/mL (≈ 0.00721 µM); in [11] it was 0.12 µg/mL (≈ 0.216 µM); in [5], 0.06 µg/mL (≈ 0.108 µM); in experiment [6] it was 16 µg/mL (≈ 28.9 µM); in experiment [7], 0.12 µg/mL (≈ 0.216 µM); in experiment [12] it was 64 µg/mL (≈ 115 µM). The MIC50 in [13] is 0.03 µg/mL (≈ 0.0541 µM); in experiment [14] it was 0.5 µg/mL (≈ 0.902 µM); in [15], less than 0.008 µg/mL; in [9], 8 µg/mL (≈ 14.4 µM); in [16], 0.12 µg/mL (≈ 0.216 µM). In addition, the MIC90 in experiment [10] was 0.03 µg/mL (≈ 0.0541 µM); in [11], more than 2 µg/mL; in [5] it was 0.06 µg/mL (≈ 0.108 µM); in experiment [6], 32 µg/mL (≈ 57.7 µM); in [7], more than 64 µg/mL; in [12], more than 64 µg/mL. The MIC90 is 0.03 µg/mL (≈ 0.0541 µM) in [13]; 1 µg/mL (≈ 1.8 µM) in experiment [14]; 0.015 µg/mL (≈ 0.027 µM) in experiment [15]; more than 64 µg/mL in [9]; 1 µg/mL (≈ 1.8 µM) in experiment [16].

As for `CCC[C@@H]1C[C@@H](C(=O)N[C@@H]([C@H]2O[C@H](SC)[C@H](O)[C@@H](O)[C@H]2O)[C@H](C)Cl)N(C)C1` [CLINDAMYCIN], the MIC50 in experiment [2] came out at 2 µg/mL (≈ 4.71 µM); in experiment [3] it was 1 µg/mL (≈ 2.35 µM); in experiment [4], 0.06 µg/mL (≈ 0.141 µM); in experiment [8], 0.25 µg/mL (≈ 0.588 µM). For the same compound, the MIC90 in experiment [2] is more than 32 µg/mL; in [3], 4 µg/mL (≈ 9.41 µM); in experiment [4] it was 0.06 µg/mL (≈ 0.141 µM); in [8], 1 µg/mL (≈ 2.35 µM).

Regarding `CC1(C)S[C@@H]2[C@H](NC(=O)[C@H](N)c3ccccc3)C(=O)N2[C@H]1C(=O)O` [AMPICILLIN], the MIC50 is 4 µg/mL (≈ 11.4 µM) in [5]; more than 32 µg/mL in experiment [6]; more than 32 µg/mL in [7]; more than 32 µg/mL in experiment [12]; 4 µg/mL (≈ 11.4 µM) in [14]; more than 16 µg/mL in [15]. In addition, the MIC50 in experiment [9] amounted to 16 µg/mL (≈ 45.8 µM). The MIC90 in experiment [5] was more than 32 µg/mL; in experiment [6], more than 32 µg/mL; in experiment [7] it was more than 32 µg/mL; in experiment [12], more than 32 µg/mL; in experiment [14], 8 µg/mL (≈ 22.9 µM); in [15], more than 16 µg/mL. The MIC90 in experiment [9] is more than 32 µg/mL.

`C[C@H]1COc2c(N3CCN(C)CC3)c(F)cc3c(=O)c(C(=O)O)cn1c23.C[C@H]1COc2c(N3CCN(C)CC3)c(F)cc3c(=O)c(C(=O)O)cn1c23.O` [LEVOFLOXACIN]: the MIC50 in experiment [17] was 16 µg/mL; in [11] it was 1 µg/mL; in [5] it was 0.03 µg/mL; in experiment [6] it was more than 0.25 µg/mL; in experiment [19], more than 16 µg/mL; in experiment [20], 0.25 µg/mL. Also, the MIC50 in experiment [7] is 0.03 µg/mL; in [1], not above 0.12 µg/mL; in [12], 0.5 µg/mL; in experiment [22], 16 µg/mL; in [13], 0.5 µg/mL; in [14], 0.03 µg/mL. The MIC50 in experiment [15] is 0.015 µg/mL; in experiment [9], 0.25 µg/mL; in experiment [16] it was 1 µg/mL. The MIC in experiment [18] came to 0.5 µg/mL; in experiment [21], 0.015 µg/mL. The MIC90 in experiment [11] was 1 µg/mL; in experiment [6] it was more than 2 µg/mL; in [19], more than 16 µg/mL; in [20], more than 16 µg/mL; in experiment [7] it was 0.5 µg/mL; in [1], not above 0.12 µg/mL. Besides, the MIC90 in [12] was more than 8 µg/mL; in experiment [22] it was more than 16 µg/mL; in experiment [13], 1 µg/mL; in experiment [14], 0.06 µg/mL; in experiment [15] it was 0.03 µg/mL; in experiment [9], more than 8 µg/mL. The compound also yielded an MIC90 in experiment [16] of 1 µg/mL.

In the case of `CN(C)[C@@H]1C(O)=C(C(N)=O)C(=O)[C@@]2(O)C(O)=C3C(=O)c4c(O)cccc4[C@@](C)(O)[C@H]3C[C@@H]12` [TETRACYCLINE], in experiment [10], the MIC50 is 0.25 µg/mL (≈ 0.563 µM) and the MIC90 came out at 1 µg/mL (≈ 2.25 µM).

For the compound `Cc1onc(-c2ccccc2)c1C(=O)N[C@@H]1C(=O)N2[C@@H]1SC(C)(C)[C@@H]2C(=O)O` [OXACILLIN], the MIC50 was more than 16 µg/mL in experiment [17] and 0.5 µg/mL (≈ 1.25 µM) in experiment [20]. Also, the values for the MIC90 in experiment [17] and in experiment [20] were more than 16 µg/mL and 0.5 µg/mL (≈ 1.25 µM), respectively.

Values taken from ChEMBL document CHEMBL1147099, “In vitro and in vivo antibacterial activities of heteroaryl isothiazolones against resistant gram-positive pathogens” (Antimicrob Agents Chemother, 2007).
